Screens from PubChem.
Tb MetRS inh: blocks T. brucei methionyl-tRNA synthetase activity; purified T. brucei MetRS, ATP depletion, Kinase-Glo luminescence; inhibition, % at 11.9 µM; 0.4% of 360,000 active; AID 624268;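 active = inhibition above a per-plate cutoff of the control wells' mean inhibition plus 3 SD, cut at about 5.5% in these data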
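Material – parasite MetRS enzyme · Medium – HEPES-MgCl2-KCl buffer plus DTT, spermine, BSA, pyrophosphatase · Reagent – ATP, methionine and E. coli bulk tRNA substrates · Times – 15 min enzyme-compound preincubation, 2 h reaction, 10 min detection, 25 °C · Measured by – luminescence of leftover ATP · Evaluation – percent inhibition relative to median high and low control wells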
DAGLB inhibitor: blocks human DAGLB lipase activity | Q8NCG7 | HEK293T DAGLB membrane lysate, EnzChek fluorogenic substrate | inhibition, % at 5.17 µM | 0.059% of 340,000 active | AID 504411; in the data active = inhibition above about 34%
PLCg1 inh: blocks human PLC-gamma1 enzyme activity. inhibition, % at 12.2 µM. P19174. purified PLC-gamma1, fluorogenic substrate, fluorescence. 0.84% of 370,000 active; in the data active = inhibition above about 9.5%
sPLA2-III inh: Blocks human group III sPLA2 activity; Q9NZ20; QFRET BODIPY PC-A2 liposome hydrolysis, fluorescence; inhibition, % at 12.2 µM; 0.56% of 370,000 active; AID 743126;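 active = inhibition above mean plus 3 SD of compounds lying within the high and low control bounds, cut at about 19% in these data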
Target sequence (Q9NZ20 whole entry, looked up): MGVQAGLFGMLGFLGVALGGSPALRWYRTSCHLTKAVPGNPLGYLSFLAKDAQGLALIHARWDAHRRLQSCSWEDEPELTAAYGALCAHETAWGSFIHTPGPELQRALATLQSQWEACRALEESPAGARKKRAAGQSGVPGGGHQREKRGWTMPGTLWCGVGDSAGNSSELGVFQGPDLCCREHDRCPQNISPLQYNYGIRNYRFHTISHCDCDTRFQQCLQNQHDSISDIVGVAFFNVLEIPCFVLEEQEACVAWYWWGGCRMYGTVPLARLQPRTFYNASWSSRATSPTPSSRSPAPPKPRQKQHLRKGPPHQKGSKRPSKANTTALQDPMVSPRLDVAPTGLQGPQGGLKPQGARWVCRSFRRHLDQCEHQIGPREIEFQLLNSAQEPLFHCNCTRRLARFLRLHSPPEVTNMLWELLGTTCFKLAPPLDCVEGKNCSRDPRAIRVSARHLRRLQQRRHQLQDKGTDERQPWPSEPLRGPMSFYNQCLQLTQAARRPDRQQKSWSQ
PLC-beta3 inh: inhibitors of human phospholipase C beta3; Q01970; Purified PLC-beta3, fluorogenic substrate, fluorescence; inhibition, % at 12.2 µM; 0.18% of 370,000 active
PLCg1 ctr: inhibits human PLC-gamma1 in PLC-beta3 counter-screen; shares compounds with PLCg1 inh; purified PLC-gamma1, fluorogenic substrate, fluorescence; inhibition, % at 12.3 µM; 3.1% of 3,300 active; in the data active = inhibition above about 9.5%
PLCb3 confirm: human PLC-beta3 inhibition, confirmation | shares compounds with PLCg1 inh | purified PLC-beta3, fluorogenic substrate fluorescence | inhibition, % at 12.3 µM | 1% of 3,300 active | AID 743261
A number is an active result; i = inactive; nt = no result given. A selection: hits, their analogues and other compounds. The true share with any hit is near 1.9%. Rule as the data show it, unless noted: active = inhibition above about 11%; inactive = the rest.

SMILES	Tb MetRS inh	DAGLB inhibitor	PLCg1 inh	sPLA2-III inh	PLC-beta3 inh	PLCg1 ctr	PLCb3 confirm
C[C@H]1CN(S(=O)(=O)C(C)(C)C)[C@@H](CCO)/C1=C\CCO	nt	nt	10.6	i	i	i	i
CCOC(=O)c1sc(NC(=O)C2CC2)cc1C	i	i	11.0	i	i	i	i
O=C(NN=Cc1ccccc1O)C(=O)Nc1ccc(F)cc1	nt	nt	i	i	i	nt	nt
Clc1ccccc1CN1CCSCC1	i	i	i	i	i	nt	nt
CCOC(=O)c1c(C)[nH]c(C(=O)COC(=O)c2oc3ccc(OC)cc3c2C)c1C	i	i	i	i	i	nt	nt
CC1=NN(c2ccc(N)cc2)C(=O)C1	i	i	i	i	i	nt	nt
Cn1c(COc2ccccc2)nnc1SCC(=O)Nc1ccccc1-c1ccccc1	nt	nt	i	i	i	nt	nt
CCC(C)(C)C(=O)N1CCC(C(=O)NC2CCCc3ccccc32)CC1 (stereo not given)	nt	nt	i	i	i	nt	nt
O=C(NCc1ccccc1)c1cc(C2CCCCN2C(=O)c2ccc3c(c2)CCO3)on1 (stereo not given)	i	nt	11.5	i	i	i	i
Fc1cc(F)cc(NC(=S)NN2CCOCC2)c1	i	i	11	i	i	i	i
O=C(O[C@H]1CC[C@@]23CCCN2C(=O)CCC[C@H]3C1)N1CCCC1	nt	nt	i	i	i	nt	nt
C=CCn1c(SCC(=O)O)nnc1-c1ccco1	nt	nt	i	i	i	nt	nt
COc1ccc(-c2nnc(SCC(=O)NN=C/C=C\c3ccco3)n2-c2ccc(OC)cc2)cc1	nt	nt	i	i	i	nt	nt
O=C(C[n+]1cc(-c2ccc(Cl)cc2)n2c1CCC2)N1c2ccccc2Sc2ccccc21	i	i	i	i	i	nt	nt
COC(=O)C1=C(C)N(Cc2cccc(C(F)(F)F)c2)C(=NCc2ccc(OC)cc2)NC1c1ccc(F)cc1 (stereo not given)	nt	nt	i	i	i	nt	nt
COc1ccc(C(=S)N2CCN(c3ccccc3C)CC2)cc1	i	i	13.3	i	i	i	i
CCOC(=O)[C@]12CCCCC/C=C\1N(Cc1ccc(OC)cc1)C(=O)[C@H]2CC(=O)NCC12CC3CC(CC(C3)C1)C2	nt	nt	i	i	i	nt	nt
CC(NC(=O)c1ccc(Br)cc1)c1ccc2c(c1)CCCC2 (stereo not given)	i	i	i	i	i	nt	nt
CCCCn1c(-c2csc3c2CCCC3)n[nH]c1=S	nt	nt	15	i	i	i	i
CN(C)c1nc2c(c(=O)[nH]c(=O)n2C)n1Cc1ccccc1Br	i	i	11.3	i	i	i	i
CCCCCCn1c(=O)n2n(c1=O)C[C@]1(OC(=O)NC3CCCC3)CN(S(=O)(=O)c3ccc(C)cc3)C[C@]1(O)C2	i	i	11.3	i	i	i	i
Cc1ccc(COc2coc(CO)cc2=O)cc1	i	i	i	i	11.6	i	i
CC1(c2nnnn2-c2ccc(F)cc2)CCCC(=O)N1CCc1c[nH]c2ccccc12 (stereo not given)	nt	nt	i	i	i	nt	nt
COc1cc(C(c2c(C)[nH][nH]c2=O)c2c(C)[nH][nH]c2=O)cc([N+](=O)[O-])c1O	i	i	15	i	i	i	i
Cc1ccc(-c2cc(N)n(-c3ccc(F)cc3)n2)cc1	i	i	12.9	i	i	i	i
SMILES	Tb MetRS inh	DAGLB inhibitor	PLCg1 inh	sPLA2-III inh	PLC-beta3 inh	PLCg1 ctr	PLCb3 confirm
O=C(CNC(=O)c1ccc(Cl)cc1)NCCCn1ccnc1	i	i	i	i	i	nt	nt
CCC(C)NCCCCOc1ccc(Cl)cc1C (stereo not given)	i	i	12	i	i	i	i
O=c1[nH]n2c(=O)c3c([nH]c2c1N=Nc1cccc(Cl)c1)CCC3	i	i	10	i	i	i	i
CCOC(=O)[C@]12CCCCC/C=C\1N(Cc1ccc(OC)cc1)C(=O)[C@H]2CC(=O)NCc1cccs1	nt	nt	9.5	i	i	i	i
O=C(NCc1cccnc1)c1cc(C2CCCN(C(=O)c3cccs3)C2)on1 (stereo not given)	i	nt	16	i	i	i	i
COc1ccccc1N1CCN(S(=O)(=O)CCNC(=O)CCc2ccccc2)CC1	i	i	9.7	i	i	i	i
CC1=CC(C)(C)N(C(=O)CSc2nncn2C)c2ccccc21	i	i	i	i	i	nt	nt
